Laboratory results taken from ChEMBL document CHEMBL1130404, “Synthesis and evaluation of polycyclic pyrazolo[3,4-d]pyrimidines as PDE1 and PDE5 cGMP phosphodiesterase inhibitors” (J Med Chem, 1997).

Key:
[1] = target: cGMP-specific 3',5'-cyclic phosphodiesterase (Bos taurus, UniProt Q28156); experiment: Inhibition of phosphodiesterase 5 from bovine lung
Summary of the method: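 Purified bovine lung enzyme in 50 mM Tris-HCl (pH 7.5), 2 mM MgCl2, 0.1 mg/mL BSA with 1 μM [3H]cGMP as substrate, incubated 30 min at 30 °C. IC50 derived from percent inhibition plotted against log molar concentration; run in duplicate, mean of two reported.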

Rattus norvegicus [2] = experiment: Antihypertensive activity in spontaneously hypertensive rats at 10 mg/kg administered orally; assay type: functional; conditions: route oral
Summary of the method: (§1)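 Spontaneously hypertensive rats dosed orally with aqueous solution or suspension in 0.4% methylcellulose vehicle. Value is peak change in mean arterial pressure relative to a vehicle-treated control group.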

Phosphodiesterase 1 = Phosphodiesterase 1 (Bos taurus, UniProt Q01061+P14100); experiment: Inhibition of phosphodiesterases PDE1 from bovine aorta; assay type: protein assay
Summary of the method: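 Bovine aorta enzyme; 50 mM Tris-HCl pH 7.5, 2 mM MgCl2, 0.1 mg/mL BSA, 1 mM CaCl2, 0.1 μM calmodulin, 1 μM [3H]cGMP substrate; 30 min at 30 °C. IC50 read from % inhibition vs log molar concentration curve; duplicates, mean reported.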

[3] = target: 3',5'-cyclic-nucleotide phosphodiesterase (Bos taurus, UniProt A0A3Q1M1E8); experiment: Inhibition of Phosphodiesterase 3 from bovine heart
3',5'-cyclic-nucleotide phosphodiesterase, sequence (A0A3Q1M1E8 1-1126): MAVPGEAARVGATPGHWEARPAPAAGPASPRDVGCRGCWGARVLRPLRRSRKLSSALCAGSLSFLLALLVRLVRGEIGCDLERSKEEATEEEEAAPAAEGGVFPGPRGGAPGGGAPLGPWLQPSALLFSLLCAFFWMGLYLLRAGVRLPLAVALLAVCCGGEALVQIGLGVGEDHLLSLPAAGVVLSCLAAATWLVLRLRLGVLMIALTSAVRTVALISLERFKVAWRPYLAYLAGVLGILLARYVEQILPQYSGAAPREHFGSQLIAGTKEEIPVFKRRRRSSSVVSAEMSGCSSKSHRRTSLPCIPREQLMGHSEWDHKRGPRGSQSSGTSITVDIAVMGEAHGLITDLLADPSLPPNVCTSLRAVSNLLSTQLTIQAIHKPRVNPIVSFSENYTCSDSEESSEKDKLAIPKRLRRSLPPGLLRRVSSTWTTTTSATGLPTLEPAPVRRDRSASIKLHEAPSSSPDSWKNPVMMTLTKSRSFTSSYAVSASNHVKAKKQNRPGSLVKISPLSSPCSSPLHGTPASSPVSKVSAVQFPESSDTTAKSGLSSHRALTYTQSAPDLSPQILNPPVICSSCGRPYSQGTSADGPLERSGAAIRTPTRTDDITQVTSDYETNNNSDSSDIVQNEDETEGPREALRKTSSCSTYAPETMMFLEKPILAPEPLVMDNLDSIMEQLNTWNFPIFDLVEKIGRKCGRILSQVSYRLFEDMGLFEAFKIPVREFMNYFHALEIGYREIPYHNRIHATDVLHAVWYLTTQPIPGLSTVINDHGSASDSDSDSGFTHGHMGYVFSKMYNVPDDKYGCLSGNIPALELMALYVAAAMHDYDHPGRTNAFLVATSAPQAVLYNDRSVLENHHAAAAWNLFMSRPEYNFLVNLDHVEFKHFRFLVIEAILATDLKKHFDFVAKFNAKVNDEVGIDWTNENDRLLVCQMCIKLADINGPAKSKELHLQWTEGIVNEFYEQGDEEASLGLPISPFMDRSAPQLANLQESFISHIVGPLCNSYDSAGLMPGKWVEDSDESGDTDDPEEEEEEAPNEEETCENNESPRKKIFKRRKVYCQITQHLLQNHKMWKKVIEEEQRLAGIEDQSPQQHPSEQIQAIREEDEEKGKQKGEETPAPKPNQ
Summary of the method: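 Enzymes purified from bovine heart (PDE3) or canine kidney (PDE4); 1 μM [3H]cAMP substrate, 50 mM Tris-HCl pH 7.5, 2 mM MgCl2, 0.1 mg/mL BSA, 30 min at 30 °C. IC50 taken from % inhibition vs log molar concentration; duplicates, mean reported.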

[4] = target: T1, cGMP-dependent 3',5'-cyclic phosphodiesterase (Bos taurus, UniProt P14099); experiment: Inhibition of Phosphodiesterase 2 from bovine adrenal cortex
T1 sequence (P14099 whole entry): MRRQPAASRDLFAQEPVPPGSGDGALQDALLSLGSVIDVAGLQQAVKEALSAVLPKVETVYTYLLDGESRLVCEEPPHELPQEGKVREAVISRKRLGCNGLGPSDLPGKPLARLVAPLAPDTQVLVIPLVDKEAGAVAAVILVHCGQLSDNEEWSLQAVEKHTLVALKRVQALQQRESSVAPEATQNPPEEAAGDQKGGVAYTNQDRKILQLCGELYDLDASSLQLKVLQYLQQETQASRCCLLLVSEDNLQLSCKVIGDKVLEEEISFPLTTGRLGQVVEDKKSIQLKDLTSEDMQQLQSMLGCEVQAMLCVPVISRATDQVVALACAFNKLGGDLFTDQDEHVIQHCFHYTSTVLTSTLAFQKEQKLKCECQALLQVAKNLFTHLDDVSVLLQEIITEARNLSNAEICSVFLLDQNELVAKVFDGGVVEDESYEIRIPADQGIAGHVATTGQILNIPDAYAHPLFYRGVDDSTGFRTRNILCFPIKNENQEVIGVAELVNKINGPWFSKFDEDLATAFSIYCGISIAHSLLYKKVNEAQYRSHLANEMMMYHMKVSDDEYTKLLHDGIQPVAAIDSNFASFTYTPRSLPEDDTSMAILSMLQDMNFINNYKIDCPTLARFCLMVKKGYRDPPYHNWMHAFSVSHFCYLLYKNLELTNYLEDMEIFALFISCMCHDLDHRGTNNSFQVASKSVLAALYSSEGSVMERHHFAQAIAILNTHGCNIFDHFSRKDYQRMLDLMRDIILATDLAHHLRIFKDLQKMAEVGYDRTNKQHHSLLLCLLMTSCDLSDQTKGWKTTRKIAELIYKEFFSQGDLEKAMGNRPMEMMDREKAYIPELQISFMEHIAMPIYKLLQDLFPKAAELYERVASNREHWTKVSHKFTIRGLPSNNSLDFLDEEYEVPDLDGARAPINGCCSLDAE
Summary of the method: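 Recombinant bovine adrenal cortex enzyme; [3H]cAMP substrate in 50 mM Tris-HCl pH 7.5, 2 mM MgCl2, 0.1 mg/mL BSA, mixture also holding 5 μM cGMP; 30 min, 30 °C. IC50 from inhibition vs log molar concentration curve; duplicate determinations averaged.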

[5] = target: Phosphodiesterase 4 (Canis familiaris); experiment: Inhibition of phosphodiesterase PDE4 from canine kidney
Rattus norvegicus [6] = experiment: Antihypertensive activity in spontaneously hypertensive rats at 25 mg/kg administered orally; assay type: functional; conditions: route oral; summary of the method: as §1

Structure (SMILES)	IC50 [1]	IC50 (Phosphodiesterase 1)	IC50 [3]	IC50 [4]	IC50 [5]	Delta mmHg (Rattus norvegicus [2])	Delta mmHg (Rattus norvegicus [2]; 10 mg/kg)	Delta mmHg (Rattus norvegicus [6])
Cc1n[nH]c2c1C(=O)N(C)C1=N[C@@H]3CCC[C@@H]3N12	2.9 µM	18 µM	> 100 µM	–	–	-7	–	–
CN1C(=O)c2c(nn(Cc3ccccc3)c2-c2ccccc2)N2C1=N[C@@H]1CCC[C@@H]12	2.1 µM	0.54 µM	55 µM	–	–	1	–	–
Cc1nc2c(n1Cc1ccccc1)C(=O)N(C)C1=N[C@@H]3CCC[C@@H]3N12	–	–	–	–	–	-28	–	–
CN1C(=O)c2cnn(Cc3ccccc3)c2N2C1=N[C@@H]1CCC[C@@H]12 (racemic)	3.1 µM	29 µM	55 µM	–	–	–	–	-14
CN1C(=O)c2c(Cc3ccccc3)n[nH]c2N2C1=N[C@@H]1CCC[C@@H]12 (racemic)	0.19 µM	1.1 µM	> 100 µM	–	–	–	–	-16

Second part, led by results:

IC50 [1]	IC50 (Phosphodiesterase 1)	IC50 [3]	IC50 [4]	IC50 [5]	Structure (SMILES)	Delta mmHg (Rattus norvegicus [2])	Delta mmHg (Rattus norvegicus [2]; 10 mg/kg)	Delta mmHg (Rattus norvegicus [6])
0.075 µM	0.06 µM	55 µM	11 µM	0.23 µM	CN1C(=O)c2c(nn(C)c2Cc2ccccc2)N2CC3(CCCC3)N=C12	-33	–	–
0.14 µM	0.018 µM	42 µM	–	–	CN1C(=O)c2c(nn(C)c2Cc2ccccc2)N2CC(C)(C)N=C12	–	–	–
0.1 µM	0.055 µM	80 µM	–	–	CN1C(=O)c2c(nn(C)c2Cc2ccccc2)N2C1=N[C@@H]1CCC[C@@H]12	–	-26	–
0.1 µM	0.02 µM	90 µM	–	–	CC(C)[C@@H]1CN2C(=N1)N(C)C(=O)c1c2nn(C)c1Cc1ccccc1	–	–	–
1 µM	2 µM	50 µM	–	–	Cc1nn(Cc2ccccc2)c2c1C(=O)N(C)C1=N[C@@H]3CCC[C@@H]3N12	-3	–	–
0.14 µM	0.16 µM	85 µM	–	–	CN1C(=O)c2c(nn(C)c2Cc2ccccc2)N2C1=N[C@@H]1CCC[C@@H]12 (racemic)	–	-18	–
0.4 µM	0.85 µM	29 µM	–	–	CN1C(=O)c2c(Cc3ccccc3)nn(C)c2N2C1=N[C@@H]1CCC[C@@H]12 (racemic)	–	–	–
